# Experimental data: ChEMBL document CHEMBL3045304, “Sesquiterpene lactones with potential use as natural herbicide models. 2. guaianolides” (2000)
# Activity calls are given as the source filed them. The rule behind the calls is not given here.
# Tests used:
# Lepidium sativum [1] = test: Stimulation of root length of Lepidium sativum at 0.1 mM or 1 mM after 5 days relative to untreated control; type: functional
# Allium cepa [2] = test: Stimulation of root length of Allium cepa cv. Valenciana (onion) at 0.1 mM or 1 mM after 7 days relative to untreated control
# Lactuca sativa [3] = test: Inhibition of root length of Lactuca sativa cv. Roman (lettuce) at 0.1 mM or 1 mM after 5 days relative to untreated control; type: functional
# In short: (§1)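 Lettuce and tomato seeds, 25 per dish on filter paper, received 5 mL test solution. Incubation was 5 days in the dark at 25 °C, with four replicates per concentration. Solutions were made at 10^-3 or 10^-4 M in 10 mM MES, diluted serially, and adjusted to pH 6.0. Parallel controls were run. Results are % difference from control.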
# Solanum lycopersicum [4] = test: Stimulation of germination of Solanum lycopersicum cv. Tres Cantos (tomato) at 0.1 mM or 1 mM after 5 days relative to untreated control; type: functional; in short: as §1
# Lepidium sativum [5] = test: Stimulation of hypocotyl length of Lepidium sativum at 0.1 mM or 1 mM after 5 days relative to untreated control; type: functional
# Lactuca sativa [6] = test: Inhibition of hypocotyl length of Lactuca sativa cv. Roman (lettuce) at 0.1 mM or 1 mM after 5 days relative to untreated control; type: functional; in short: as §1
# Solanum lycopersicum [7] = test: Inhibition of germination of Solanum lycopersicum cv. Tres Cantos (tomato) at 0.1 mM or 1 mM after 5 days relative to untreated control; type: functional; in short: as §1
# Lepidium sativum [8] = test: Inhibition of root length of Lepidium sativum at 0.1 mM or 1 mM after 4 days relative to untreated control
# Allium cepa [9] = test: Inhibition of hypocotyl length of Allium cepa cv. Valenciana (onion) at 0.1 mM or 1 mM after 7 days relative to untreated control
# Triticum aestivum [10] = test: Inhibition of germination of Triticum aestivum cv. Cortex (wheat) at 0.1 mM or 1 mM after 5 days relative to untreated control; type: functional
# In short: (§2)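 Wheat: 10 seeds per dish on filter paper with 5 mL test solution, 5 days in the dark at 25 °C, 10 replicates per concentration. Stock test solutions were 10^-3 or 10^-4 M in 10 mM MES, with lower levels made by dilution, all at pH 6.0. Parallel controls were run. Output is % difference from control.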
# Allium cepa [11] = test: Stimulation of hypocotyl length of Allium cepa cv. Valenciana (onion) at 0.1 mM or 1 mM after 7 days relative to untreated control
# Lepidium sativum [12] = test: Inhibition of hypocotyl length of Lepidium sativum at 0.1 mM or 1 mM after 4 days relative to untreated control
# Triticum aestivum [13] = test: Stimulation of germination of Triticum aestivum cv. Cortex (wheat) at 0.1 mM or 1 mM after 5 days relative to untreated control; type: functional; in short: as §2
# Lactuca sativa [14] = test: Stimulation of root length of Lactuca sativa cv. Roman (lettuce) at 0.1 mM or 1 mM after 5 days relative to untreated control; type: functional; in short: as §1
# Triticum aestivum [15] = test: Inhibition of root length of Triticum aestivum cv. Cortex (wheat) at 0.1 mM or 1 mM after 5 days relative to untreated control; type: functional; in short: as §2
# Solanum lycopersicum [16] = test: Stimulation of root length of Solanum lycopersicum cv. Tres Cantos (tomato) at 0.1 mM or 1 mM after 5 days relative to untreated control; type: functional; in short: as §1
# Triticum aestivum [17] = test: Stimulation of root length of Triticum aestivum cv. Cortex (wheat) at 0.1 mM or 1 mM after 5 days relative to untreated control; type: functional; in short: as §2
# Solanum lycopersicum [18] = test: Stimulation of hypocotyl length of Solanum lycopersicum cv. Tres Cantos (tomato) at 0.1 mM or 1 mM after 5 days relative to untreated control; type: functional; in short: as §1
# Triticum aestivum [19] = test: Inhibition of hypocotyl length of Triticum aestivum cv. Cortex (wheat) at 0.1 mM or 1 mM after 5 days relative to untreated control; type: functional; in short: as §2
# Lactuca sativa [20] = test: Stimulation of germination of Lactuca sativa cv. Roman (lettuce) at 0.1 mM or 1 mM after 5 days relative to untreated control; type: functional; in short: as §1
# Solanum lycopersicum [21] = test: Inhibition of hypocotyl length of Solanum lycopersicum cv. Tres Cantos (tomato) at 0.1 mM or 1 mM after 5 days relative to untreated control; type: functional; in short: as §1
# Allium cepa [22] = test: Stimulation of germination of Allium cepa cv. Valenciana (onion) at 0.1 mM or 1 mM after 5 days relative to untreated control; type: functional
# Solanum lycopersicum [23] = test: Inhibition of root length of Solanum lycopersicum cv. Tres Cantos (tomato) at 0.1 mM or 1 mM after 5 days relative to untreated control; type: functional; in short: as §1
# Lepidium sativum [24] = test: Inhibition of germination of Lepidium sativum at 0.1 mM or 1 mM after 4 days relative to untreated control
# Allium cepa [25] = test: Inhibition of root length of Allium cepa cv. Valenciana (onion) at 0.1 mM or 1 mM after 5 days relative to untreated control; type: functional
# Allium cepa [26] = test: Inhibition of germination of Allium cepa cv. Valenciana (onion) at 0.1 mM or 1 mM after 5 days relative to untreated control; type: functional
# Lactuca sativa [27] = test: Inhibition of germination of Lactuca sativa cv. Roman (lettuce) at 0.1 mM or 1 mM after 5 days relative to untreated control; type: functional; in short: as §1
# Triticum aestivum [28] = test: Stimulation of hypocotyl length of Triticum aestivum cv. Cortex (wheat) at 0.1 mM or 1 mM after 5 days relative to untreated control; type: functional; in short: as §2
# Lactuca sativa [29] = test: Stimulation of hypocotyl length of Lactuca sativa cv. Roman (lettuce) at 0.1 mM or 1 mM after 5 days relative to untreated control; type: functional; in short: as §1
# Allium cepa [30] = test: Stimulation of germination of Allium cepa cv. Valenciana (onion) at 0.1 mM or 1 mM after 7 days relative to untreated control
# Lepidium sativum [31] = test: Inhibition of germination of Lepidium sativum at 0.1 mM or 1 mM after 4 days relative to untreated control; parameters: scale not given: the % may be the effect or the level left
# Lepidium sativum [32] = test: Inhibition of germination of Lepidium sativum at 0.1 mM or 1 mM after 5 days relative to untreated control; type: functional
Structure (SMILES),Activity (Lepidium sativum [1]),Activity (Allium cepa [2]),inhibition (INH) (Lactuca sativa [3]),Activity (Solanum lycopersicum [4]),Activity (Lepidium sativum [5]),inhibition (INH) (Lactuca sativa [6]),inhibition (Solanum lycopersicum [7]),inhibition (INH) (Lepidium sativum [8]),inhibition (Allium cepa [9]),Activity (Allium cepa [11]),inhibition (INH) (Lepidium sativum [12]),Activity (Triticum aestivum [13]),Activity (Lactuca sativa [14]),Activity (Solanum lycopersicum [16]),Activity (Triticum aestivum [17]),Activity (Solanum lycopersicum [18]),Activity (Lactuca sativa [20]),inhibition (Solanum lycopersicum [23]),Activity (Triticum aestivum [28]),Activity (Lactuca sativa [29]),further results
C=C1CC[C@H]2[C@H](C)C(=O)O[C@@H]2[C@@]2(O)C(=C)[C@H](O)C[C@@]12O,<20%,inactive,>40%,inactive,<20%,>40%,inactive,<20%,inactive,inactive,<20%,inactive,>40%,inactive,inactive,inactive,20%,inactive,inactive,>40%,inhibition (Triticum aestivum [10]): inactive; inhibition (Triticum aestivum [15]): inactive; inhibition (Triticum aestivum [19]): inactive; inhibition (Solanum lycopersicum [21]): inactive; Activity (Allium cepa [22]): inactive; Activity (Lepidium sativum [24]): inactive; inhibition (Lepidium sativum [24]): inactive; inhibition (Allium cepa [25]): inactive; inhibition (Allium cepa [26]): inactive; inhibition (INH) (Lactuca sativa [27]): 20%
C=C1[C@@H]2[C@H]3OC(=O)[C@@H](CO)[C@@H]3CCC(=C)[C@@H]2C[C@H]1O,20%,inactive,20%,inactive,<20%,>40%,inactive,20%,inactive,inactive,<20%,inactive,20%,inactive,inactive,inactive,<20%,inactive,inactive,>40%,inhibition (Triticum aestivum [10]): inactive; inhibition (Triticum aestivum [15]): inactive; inhibition (Triticum aestivum [19]): inactive; inhibition (Solanum lycopersicum [21]): inactive; Activity (Lepidium sativum [24]): inactive; inhibition (Lepidium sativum [24]): inactive; inhibition (Allium cepa [25]): inactive; inhibition (Allium cepa [26]): inactive; inhibition (INH) (Lactuca sativa [27]): <20%; Activity (Allium cepa [30]): inactive
C=C1CC[C@H]2C(=C)CC[C@H]3C(=C)C(=O)O[C@@H]3[C@@H]12 [DEHYDROCOSTUSLACTONE],>40%,–,–,inactive,>40%,<20%,inactive,>40%,–,–,>40%,>40%,inactive,inactive,>40%,inactive,20%,inactive,20%,<20%,inhibition (Lactuca sativa [3]): inactive; inhibition (INH) (Triticum aestivum [10]): >40%; Activity (Lepidium sativum [31]): 20%; inhibition (INH) (Triticum aestivum [15]): >40%; inhibition (INH) (Lepidium sativum [32]): 20%; inhibition (INH) (Triticum aestivum [19]): 20%; inhibition (Solanum lycopersicum [21]): inactive; inhibition (INH) (Lactuca sativa [27]): 20%
CC(=O)O[C@H]1CC(C)=C2C(=O)C=C(C)[C@@H]2[C@H]2OC(=O)[C@H](C)[C@H]21 [8ALPHA-ACETOXYACHILLIN],inactive,inactive,<20%,inactive,inactive,<20%,inactive,–,inactive,inactive,–,20%,<20%,inactive,inactive,<20%,inactive,inactive,<20%,<20%,inhibition (Lepidium sativum [8]): inactive; inhibition (INH) (Triticum aestivum [10]): 20%; inhibition (Lepidium sativum [12]): inactive; inhibition (Triticum aestivum [15]): inactive; inhibition (INH) (Triticum aestivum [19]): <20%; inhibition (INH) (Solanum lycopersicum [21]): <20%; Activity (Lepidium sativum [24]): inactive; inhibition (Lepidium sativum [24]): inactive; inhibition (Allium cepa [25]): inactive; inhibition (Allium cepa [26]): inactive; inhibition (Lactuca sativa [27]): inactive; Activity (Allium cepa [30]): inactive
C=C1C(=O)O[C@H]2[C@H]1CCC(=C)[C@]13C[C@@H](O)C(=C)[C@]21OC(C)(C)O3,>40%,inactive,20%,inactive,>40%,–,inactive,>40%,inactive,inactive,>40%,inactive,20%,inactive,<20%,inactive,<20%,inactive,<20%,inactive,inhibition (Lactuca sativa [6]): inactive; inhibition (Triticum aestivum [10]): inactive; Activity (Lepidium sativum [31]): 20%; inhibition (INH) (Triticum aestivum [15]): <20%; inhibition (INH) (Lepidium sativum [32]): 20%; inhibition (INH) (Triticum aestivum [19]): <20%; inhibition (Solanum lycopersicum [21]): inactive; Activity (Allium cepa [22]): inactive; inhibition (Allium cepa [25]): inactive; inhibition (Allium cepa [26]): inactive; inhibition (INH) (Lactuca sativa [27]): <20%
C=C1CC[C@H]2[C@H](CO)C(=O)O[C@@H]2[C@@]2(O)C(=C)[C@H](O)C[C@@H]12,>40%,inactive,20%,inactive,20%,>40%,inactive,>40%,inactive,inactive,20%,<20%,20%,inactive,inactive,inactive,20%,inactive,inactive,>40%,inhibition (INH) (Triticum aestivum [10]): <20%; inhibition (Triticum aestivum [15]): inactive; inhibition (Triticum aestivum [19]): inactive; inhibition (Solanum lycopersicum [21]): inactive; Activity (Allium cepa [22]): inactive; Activity (Lepidium sativum [24]): inactive; inhibition (Lepidium sativum [24]): inactive; inhibition (Allium cepa [25]): inactive; inhibition (Allium cepa [26]): inactive; inhibition (INH) (Lactuca sativa [27]): 20%
